Laboratory results taken from paper PMC6030392 (Neoplasia (New York, N.Y.), 2018).
Read-outs that look alike come from different tables or passages of the source. Marks after values point to notes of the source that are not given here.

What was measured:
Mdr1a (P-gp) = Mdr1a (P-gp) (Mus musculus, UniProt P21447); experiment: In vitro Transwell transport, LLC-PK1 parent versus Mdr1a transduced subline; format: in vitro ADME, murine; details: temozolomide 40 μg/ml; LLC-PK1 vs LLC-Mdr1a
[1] = Plasma pharmacokinetics of oral temozolomide; format: in vivo, mice; details: 100 mg/kg oral; WT n = 18, Abcb1a/b;Abcg2^−/− n = 19
[2] = system: intracranial Mel57-luc tumors; experiment: Intracranial Mel57-luc tumor efficacy study; format: in vivo, FVB nude mice; details: oral 100 mg/kg/day × 5
Summary of the method: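 WT or Abcb1a/b;Abcg2^−/− FVB nude mice received Mel57-luc cells (100,000 cells/2 μl) stereotactically 2 mm lateral, 1 mm anterior to bregma, 3 mm deep. Tumor load was set by bioluminescence before stratification to oral test compound 100 mg/kg/day for 5 days, untreated control, or combination with oral inhibitor 20–30 min earlier. Repeated imaging was expressed relative to the first measurement and log-transformed.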

[3] = format: in vivo, FVB mice; details: for AUC 0–7 h, brain: mean ± SE, n ≥ 7
Summary of the method: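 Male FVB mice (WT, Abcg2^−/−, Abcb1a/b^−/−, Abcb1a/b;Abcg2^−/−; 8–15 weeks) got 50 mg/kg i.v. via tail vein. Groups of […] were sampled at 15 min, 1, 2, 4, 7 h by cardiac puncture (K-EDTA plasma, acidified with 1 M HCl). Brains were homogenized in pH 2 phosphate/1% BSA. Extracts (ethyl acetate) were run on HPLC in duplicate. AUC0–7h by linear trapezoidal rule; brain-to-plasma ratio per animal; two-way ANOVA with Bonferroni.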

[4] = cited from earlier work
Bcrp1 = biological target: T1, Bcrp1 (Mus musculus, UniProt Q7TMS5); experiment: In vitro Transwell transport, MDCKII parent versus Bcrp1 transduced subline; format: in vitro ADME
T1 sequence (Q7TMS5 1-657): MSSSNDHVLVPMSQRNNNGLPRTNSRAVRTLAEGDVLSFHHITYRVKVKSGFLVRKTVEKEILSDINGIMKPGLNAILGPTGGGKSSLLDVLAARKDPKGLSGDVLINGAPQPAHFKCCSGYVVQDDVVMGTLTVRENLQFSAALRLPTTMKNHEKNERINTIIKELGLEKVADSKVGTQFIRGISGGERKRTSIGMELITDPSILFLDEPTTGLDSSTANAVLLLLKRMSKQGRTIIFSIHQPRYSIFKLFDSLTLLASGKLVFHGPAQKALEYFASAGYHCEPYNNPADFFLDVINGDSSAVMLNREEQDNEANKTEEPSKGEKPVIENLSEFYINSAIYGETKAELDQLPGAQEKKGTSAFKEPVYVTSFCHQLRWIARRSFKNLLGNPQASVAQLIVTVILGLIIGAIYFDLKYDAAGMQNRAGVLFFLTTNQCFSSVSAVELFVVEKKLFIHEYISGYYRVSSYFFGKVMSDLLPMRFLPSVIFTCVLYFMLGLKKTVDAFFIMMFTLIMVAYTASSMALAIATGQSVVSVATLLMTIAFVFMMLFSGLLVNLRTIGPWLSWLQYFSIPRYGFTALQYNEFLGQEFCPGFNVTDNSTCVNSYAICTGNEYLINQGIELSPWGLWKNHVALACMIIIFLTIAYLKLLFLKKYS
Summary of the method: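 MDCKII parent and Bcrp1-transduced cells were grown 3 days on 3.0 μm polycarbonate Transwell filters (1 × 10⁶ cells/well) in MEM with 10% FBS at 37°C. Test compound (40 μg/ml in OptiMEM) went apical or basolateral. Inhibitor went to both sides, plus a P-gp blocker (5 μM). Sampling was every 30 min to 2 h, with half the donor refreshed each time. Wells leaking >1.5%/h were excluded. Analysis by HPLC.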

[5] = Recovery in acceptor compartment of Transwell; format: in vitro ADME; details: after 30 minutes; transport medium pH 7.4
[6] = Stability in culture medium at 37°C; format: physicochemical
[7] = C57BL × DBA/2 F1 mice; cited from earlier work
[8] = system: GSC457 glioblastoma cells; experiment: Orthotopic GSC457 glioblastoma efficacy study; format: in vivo, murine; details: oral 100 mg/kg/day × 7
[9] = dose level of 100 mg/kg; cited from earlier work
[10] = cited from earlier work; remark: listed apart in the source
[11] = cited from earlier work; remark: listed apart in the source
[12] = cited from earlier work; remark: listed apart in the source
[13] = Abcb1a/b^−/− mice, 50 mg/kg i.v.

Mdr1a (P-gp), sequence (P21447 whole entry): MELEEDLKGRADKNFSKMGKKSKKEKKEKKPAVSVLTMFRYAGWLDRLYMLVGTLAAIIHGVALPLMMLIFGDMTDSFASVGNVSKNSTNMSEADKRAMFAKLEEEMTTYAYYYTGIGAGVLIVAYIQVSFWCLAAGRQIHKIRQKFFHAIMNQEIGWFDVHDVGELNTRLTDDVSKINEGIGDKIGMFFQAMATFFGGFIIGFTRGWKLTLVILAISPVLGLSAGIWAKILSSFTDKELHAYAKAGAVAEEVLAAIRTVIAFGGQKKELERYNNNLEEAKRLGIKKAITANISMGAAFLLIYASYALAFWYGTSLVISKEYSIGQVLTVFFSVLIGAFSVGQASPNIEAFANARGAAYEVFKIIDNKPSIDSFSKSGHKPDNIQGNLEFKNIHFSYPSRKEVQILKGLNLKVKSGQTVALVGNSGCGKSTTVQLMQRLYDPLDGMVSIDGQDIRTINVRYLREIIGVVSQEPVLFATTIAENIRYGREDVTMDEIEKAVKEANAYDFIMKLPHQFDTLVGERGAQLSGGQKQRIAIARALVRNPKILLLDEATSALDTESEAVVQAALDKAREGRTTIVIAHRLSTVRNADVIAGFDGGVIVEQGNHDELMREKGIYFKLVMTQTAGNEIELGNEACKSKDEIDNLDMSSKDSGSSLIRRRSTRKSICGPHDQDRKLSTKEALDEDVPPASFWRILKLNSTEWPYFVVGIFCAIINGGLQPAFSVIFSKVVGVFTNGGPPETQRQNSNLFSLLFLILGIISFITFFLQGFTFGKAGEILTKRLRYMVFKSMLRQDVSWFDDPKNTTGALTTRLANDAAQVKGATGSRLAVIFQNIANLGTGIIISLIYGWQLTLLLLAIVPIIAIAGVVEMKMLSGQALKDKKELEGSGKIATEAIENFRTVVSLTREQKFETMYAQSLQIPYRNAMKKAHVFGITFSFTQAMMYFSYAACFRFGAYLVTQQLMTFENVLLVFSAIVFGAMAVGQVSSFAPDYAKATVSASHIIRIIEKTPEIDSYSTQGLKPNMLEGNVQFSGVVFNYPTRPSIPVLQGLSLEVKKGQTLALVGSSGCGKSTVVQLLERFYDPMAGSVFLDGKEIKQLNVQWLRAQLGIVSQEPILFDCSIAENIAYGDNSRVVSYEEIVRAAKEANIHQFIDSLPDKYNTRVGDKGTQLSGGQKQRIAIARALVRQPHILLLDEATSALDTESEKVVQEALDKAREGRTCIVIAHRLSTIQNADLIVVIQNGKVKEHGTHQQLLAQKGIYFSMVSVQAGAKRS

With Cn1nnc2c(C(N)=O)ncn2c1=O [temozolomide] the “transport by P-gp” value (Mdr1a (P-gp)) was “very limited, if any, evidence for transport by P-gp”, the “plasma AUC in Abcb1a/b;Abcg2^−/− versus WT mice” value [1] was “not significantly different” and the “antitumor efficacy against intracranial Mel57 tumors, relative to WT mice” value ([2]; Abcb1a/b;Abcg2^−/− mice) was “significantly higher”. For the same molecule, the “antitumor efficacy against intracranial Mel57 tumors” value ([2]; WT mice) was “modest efficacy”, the “increase of brain accumulation compared to WT mice” value (“increase of brain accumulation” for short) ([3]; Abcb1a/b;Abcg2^−/− mice, 50 mg/kg i.v., P < .001) was 50% and the “AUC 0–7 h, brain” value ([3]; Abcb1a/b;Abcg2^−/− mice, 50 mg/kg i.v.) was 57.09 ± 1.32**^/# μg/g.h. For the same molecule, the “increase of brain accumulation” value [3, 13] was “about 20%”, the “AUC 0–7 h, brain” value [3, 13] was 44.51 ± 1.56 µg·h/g and the “increase of brain accumulation” value ([3]; Abcg2^−/− mice, 50 mg/kg i.v.) was 20%. The “AUC 0–7 h, brain” value ([3]; Abcg2^−/− mice, 50 mg/kg i.v.) was 44.78 ± 1.88 µg·h/g, the “AUC 0–7 h, brain” value ([3]; WT mice, 50 mg/kg i.v.) was 36.81 ± 1.11 µg·h/g and the “increase of brain penetration compared to wild-type controls” value ([3]; combined deletion of Abcb1a/b and Abcg2, P < .001) was 1.5 fold. The “effect of absence of drug transporters on plasma clearance” value ([3]; knockout vs WT mice, 50 mg/kg i.v.) was “did not affect the plasma clearance”, the main dose-limiting toxicity [4] was “bone marrow toxicity” and the “transport by Bcrp1” value (Bcrp1; temozolomide 40 μg/ml, MDCKII vs MDCKII-Bcrp1, zosuquidar 5 μM present) was “clear vectorial transport by Bcrp1”. For the same molecule, the “fraction of the donor concentration recovered in the acceptor compartment” value [5] was “at least 5%”, the half-life [6] was ~30 min and the oral bioavailability [7] was “almost complete”. The “tumor growth and survival, Abcb1a/b;Abcg2^−/− compared to WT mice” value [8] was “significantly slower tumor growth and longer survival”.

For COc1cc2ncnc(Nc3ccc(F)c(Cl)c3)c2cc1OCCCN1CCOCC1 [gefitinib], the “effect on Bcrp1-mediated transport of temozolomide” value (shortened to “effect on Bcrp1-mediated transport”) (Bcrp1; inhibitor 10 μM in the medium) is listed as “almost completely abrogated”, the plasma levels [9] is listed as “about 10 μM” and the “plasma levels achievable in patients relative to the level after 100 mg/kg” value [10] is listed as “about 10 fold lower”.

For CC(=O)c1c(C)c2cnc(Nc3ccc(N4CCNCC4)cn3)nc2n(C2CCCC2)c1=O [palbociclib], the “higher brain penetration in Abcb1a/b^−/− compared to WT controls” value [11] is listed as “approximately 15 fold”.

In the case of CO[C@@H]1[C@@H](OC(N)=O)[C@@H](O)[C@H](Oc2ccc3c(O)c(NC(=O)c4ccc(O)c(CC=C(C)C)c4)c(=O)oc3c2C)OC1(C)C [novobiocin], the “effect on Bcrp1-mediated transport” value (Bcrp1; inhibitor 50 μM in the medium) is reported as “not sufficient”.

In the case of Cc1ccc(NC(=O)c2ccc(CN3CCN(C)CC3)cc2)cc1Nc1nccc(-c2cccnc2)n1 [imatinib], the brain penetration ([11]; significantly enhanced in Abcb1a/b;Abcg2^−/− mice) is given as “poor” and the oral bioavailability [12] is given as > 90%.

For CC(=O)O[C@H]1C(=O)[C@@]2(C)[C@H]([C@H](OC(=O)c3ccccc3)[C@]3(O)C[C@H](OC(=O)[C@H](O)[C@@H](NC(=O)c4ccccc4)c4ccccc4)C(C)=C1C3(C)C)[C@]1(OC(C)=O)CO[C@@H]1C[C@@H]2O [paclitaxel], the “higher brain penetration in Abcb1a/b^−/− compared to WT controls” value [11] is listed as 5 fold.

For C#Cc1cccc(Nc2ncnc3cc(OCCOC)c(OCCOC)cc23)c1 [erlotinib], the “effect on Bcrp1-mediated transport” value (Bcrp1; inhibitor 10 μM in the medium) was “almost completely abrogated”.

For COc1cc2c(cc1OC)CN(CCc1ccc(NC(=O)c3cccc4c(=O)c5cccc(OC)c5[nH]c34)cc1)CC2 [elacridar], the “effect on Bcrp1-mediated transport” value (Bcrp1; inhibitor 5 μM in the medium) was “almost completely abrogated”.
